Active and inactive are the calls of the source. No cut-off for these calls is given here.
What was measured:
T-24 [1] = assay: Antiproliferative activity against quiescent human T24 cells at 10 uM after 72 hrs by MTT assay; type: functional, cell-based
Procedure, shortened: (§1)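 T24 cells were seeded at 2000/cm², and 16 h later were exposed to starvation medium (D-MEM, 0.1% FBS) or fresh complete medium (10% FBS) and treated with compound, with 0.01% DMSO as control. For the final 1 h the medium held MTT at 0.5 mg/mL. Formazan was then dissolved in DMSO for read-out. Data are mean ± SD of at least 3 experiments in triplicate, Student's t test.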

T-24 [2] = assay: Antiproliferative activity against proliferating human T24 cells assessed as mild decrease in viable cell count at 10 uM after 72 hrs by trypan blue exclusion assay; type: functional, cell-based
Procedure, shortened: (§2)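 T24 cells were seeded at 2000/cm² in growth medium and allowed to attach for 16 h. They were then switched to complete medium (D-MEM, 10% FBS, 1 mM L-glutamine, penicillin/streptomycin) or to starvation medium (D-MEM, 0.1% FBS, 48 h, to induce quiescence). After 48 h, compound was added for 72 h, with 0.01% DMSO as control. Cells were trypsinized, stained with trypan blue and counted in a Burker chamber. Data are mean ± SD of at least 3 experiments in triplicate.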

T-24 [3] = assay: Antiproliferative activity against quiescent human T24 cells assessed as decrease in viable cell count at 10 uM after 72 hrs by trypan blue exclusion assay; type: functional, cell-based; procedure, shortened: as §2
T-24 [4] = assay: Cytotoxicity against human T24 cells assessed as mild inhibition of cell colony formation at 10 uM after 24 hrs by crystal violet staining; type: functional, cell-based
T-24 [5] = assay: Antimetastatic activity in human T24 cells assessed as inhibition of EGF-stimulated cellular migration at 10 uM after 16 hrs by microscopic analysis; type: functional, cell-based
Procedure, shortened: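 Confluent T24 monolayers in 24-well plates were scratch-wounded, then given EGF (100 ng/mL) plus compound for 16 h, with DMSO (0.01% final) as control. Cells moving into the wound were photographed by microscope. Four fields per sample were counted and expressed as migration relative to control. Data are from at least 3 experiments in triplicate, mean ± SD, Student's t test.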

T-24 [6] = assay: Cytotoxicity against human T24 cells assessed as inhibition of cell colony formation at 10 uM after 24 hrs by crystal violet staining; type: functional, cell-based
T-24 [7] = assay: Antiproliferative activity against proliferating human T24 cells at 10 uM after 72 hrs by MTT assay; type: functional, cell-based; procedure, shortened: as §1
T-24 [8] = assay: Antiproliferative activity against proliferating human T24 cells at 10 uM after 72 hrs by MTT assay in presence of 10% fetal bovine serum

SMILES | Activity (T-24 [1]) | inhibition (T-24 [2]) | inhibition (T-24 [3]) | inhibition (T-24 [4]) | inhibition (T-24 [5]) | inhibition (T-24 [6]) | Activity (T-24 [7]) | Activity (T-24 [8])
CC(C)=CCNc1nc(N)nc2c1ncn2[C@@H]1O[C@H](CO)[C@@H](O)[C@H]1O | Active | Active | Active | Active | inactive | – | – | –
CC(C)=CCNc1ncnc2c1ncn2[C@@H]1O[C@H](CO)[C@@H](O)[C@@H]1O | inactive | – | – | – | – | inactive | inactive | –
CC(C)=CCNc1ncnc2c1ncn2[C@@H]1O[C@H](CO)[C@@H](O)[C@H]1O (stereo in doubt) | Active | – | – | – | inactive | Active | – | –
CC(C)=CC[n+]1cnc2c(ncn2[C@@H]2O[C@H](CO)C[C@H]2O)c1N | – | – | Active | – | inactive | – | – | inactive
CC(C)=CCNc1ncnc2c1ncn2[C@@H]1O[C@H](CO)[C@@H](O)[C@H]1O (stereo in doubt; 1a) | – | – | – | – | – | inactive | – | –

From ChEMBL document CHEMBL1165978, “Synthesis and evaluation of in vitro anticancer activity of some novel isopentenyladenosine derivatives” (Bioorg Med Chem, 2010)
